For data set [1], the system named is Oligodendrocyte progenitor cell. As to the kind of experiment: Inhibition of HDAC in mouse oligodendrocyte progenitor cells assessed as decreased in number of differentiating cells at 20 nM after 24 to 48 hrs by CNP and MBP staining based assay. The conditions noted are these: time 24-48 hrs.
Data set [2] concerns the target Protein arginine N-methyltransferase 5 (Mus musculus) (UniProt Q8CIG8). In words: Inhibition of PRMT5 in mouse oligodendrocyte progenitor cells assessed as increase in levels of H4K5Ac at 10 nM incubated for 24 to 72 hrs by Western blot analysis. It counts as cell-based. The settings on record: Oligodendrocyte progenitor cell, time 24-72 hrs.
The target is the same in data set [3]. As to the kind of experiment: Inhibition of PRMT5 in mouse oligodendrocyte progenitor cells assessed as decrease in levels of H4R3me2s at 10 nM incubated for 24 to 72 hrs by Western blot analysis. The conditions noted are these: Oligodendrocyte progenitor cell, time 24-72 hrs. It is filed as cell-based. In general terms: A western blot detects proteins with antibodies after separation by electrophoresis.

The target is the same in data set [4]. In words: Inhibition of PRMT5 in Trp53-/- mouse oligodendrocyte progenitor cells assessed as reduction of the number of cleaved caspase--3-positive CNP+ cells in differentiating OPCs. It is filed as cell-based. The settings on record: Oligodendrocyte progenitor cell. The method in brief:
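Trp53−/− OPCs (Trp53fl/fl OPCs infected with Cre retrovirus) and Trp53fl/fl OPCs held in differentiating conditions (no growth factors, 60 nM T3) with or without 10 nM inhibitor. Immunostained for CNP and cleaved caspase-3 with DAPI. CNP+/DAPI+ ratio and cleaved caspase-3 intensity from three biological replicates, expressed relative to untreated cells of the same genotype.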

Data set [5] is described as follows: Effect on cell proliferation in mouse oligodendrocyte progenitor cells assessed as Ki67+/PDGFRalpha+ cell count measured after 12 to 48 hrs by immunoreactivity based assay. It counts as toxicity. The conditions noted are these: time 12-48 hrs. The method in brief:
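P7 mouse OPCs immunopanned for PDGFRα, kept proliferating in SATO medium with PDGF-AA and bFGF, then treated with inhibitor or DMSO. Cells fixed in 4% PFA and immunostained for PDGFRα and KI67. Double-positive (KI67+ PDGFRα+) cells counted by confocal imaging from three biological replicates.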

A short description of data set [6]: Effect on cell proliferation in Trp53fl/fl wild type mouse oligodendrocyte progenitor cells at 10 nM by cell count assay. It is filed as toxicity, cell-based. The settings on record: 0.01 µM. The method in brief:
(§1)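 Primary OPCs from Trp53fl/fl mice (P7 immunopanning for PDGFRα), uninfected, alongside Cre-retrovirus-infected Trp53−/− counterparts. Cultured in SATO medium with PDGF-AA 10 ng/ml + bFGF 20 ng/ml (proliferating) or without growth factors + T3 60 nM (differentiating). Treated ± 10 nM inhibitor, DMSO controls. Cell counts averaged over three biological replicates.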

In data set [7] the target is Protein arginine N-methyltransferase 5 (Mus musculus) (UniProt Q8CIG8). As to the kind of experiment: Inhibition of PRMT5 in Trp53fl/fl wild type mouse oligodendrocyte progenitor cells assessed as decreased in number of differentiating cells at 10 nM by cell count assay. It is filed as cell-based. Put shortly:
as §1

The target is the same in data set [8]. As to the kind of experiment: Inhibition of PRMT5 in mouse oligodendrocyte progenitor cells assessed as decrease in levels of H4R3me2s incubated for 24 to 72 hrs by immunoreactivity based analysis. The conditions noted are these: Oligodendrocyte progenitor cell, time 24-72 hrs. The method in brief: (§2)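 Primary OPCs in growth-factor-free chemically defined medium, treated with DMSO or inhibitor over a time course. Fixed cells immunostained for H4R3me2s or H4K5ac. Nuclear pixel intensity measured by confocal imaging in an average of 395 cells per condition, three biological replicates.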

Data set [9] shares this target. As to the kind of experiment: Inhibition of PRMT5 in mouse oligodendrocyte progenitor cells assessed as increase in levels of H4K5Ac incubated for 24 to 72 hrs by immunoreactivity based analysis. The settings on record: Oligodendrocyte progenitor cell, time 24-72 hrs. Put shortly:
as §2

For data set [10] the target is unchanged. In words: Inhibition of PRMT5 in mouse oligodendrocyte progenitor cells assessed as decreased in number of differentiating cells in presence of 100 uM KAT inhibitor Butyrolactone-3 after 24 to 48 hrs by CNP and MBP staining based assay. The settings on record: Oligodendrocyte progenitor cell, time 24-48 hrs.
Data set [11] shares this target. As to the kind of experiment: Inhibition of PRMT5 in mouse oligodendrocyte progenitor cells assessed as decreased in number of differentiating cells in presence of 0.2 uM KAT inhibitor NU-9056 after 24 to 48 hrs by CNP and MBP staining based assay. The settings on record: Oligodendrocyte progenitor cell, time 24-48 hrs.
Data set [12] shares this target. As to the kind of experiment: Inhibition of PRMT5 in mouse oligodendrocyte progenitor cells assessed as decrease in levels of H4R3me2s in presence of 100 uM KAT inhibitor Butyrolactone-3 after 24 to 48 hrs by immunoreactivity based analysis. The settings on record: Oligodendrocyte progenitor cell, time 24-48 hrs.
Data set [13] shares this target. In words: Inhibition of PRMT5 in mouse oligodendrocyte progenitor cells assessed as decrease in levels of H4R3me2s in presence of 0.2 uM KAT inhibitor NU-9056 after 24 to 48 hrs by immunoreactivity based analysis. The conditions noted are these: Oligodendrocyte progenitor cell, time 24-48 hrs.
For data set [14] the target is unchanged. As to the kind of experiment: Inhibition of PRMT5 in mouse oligodendrocyte progenitor cells assessed as decrease in expression of P53-responsive genes ((Mdm2, Cdkn1a, Perp) after 48 hrs by qRT-PCR analysis. It is filed as cell-based. The settings on record: Oligodendrocyte progenitor cell. (In general: Real-time PCR tracks product formation cycle by cycle.)

For data set [15] the target is unchanged. As to the kind of experiment: Inhibition of PRMT5 in mouse oligodendrocyte progenitor cells assessed as decrease in expression of P53-responsive genes ((Mdm2, Cdkn1a, Perp) in presence of 0.2 uM KAT inhibitor NU-9056 after 48 hrs by qRT-PCR analysis. It counts as cell-based. The conditions noted are these: Oligodendrocyte progenitor cell.
Data set [16] shares this target. In words: Inhibition of PRMT5 in mouse oligodendrocyte progenitor cells assessed as decrease in expression of P53-responsive genes ((Mdm2, Cdkn1a, Perp) in presence of 100 uM KAT inhibitor Butyrolactone-3 after 48 hrs by qRT-PCR analysis. It counts as cell-based. The conditions noted are these: Oligodendrocyte progenitor cell.

SMILES strings stand for the structures. The source made the active and inactive calls. No cut-off for these calls is given here.

Chain of Protein arginine N-methyltransferase 5 (Mus musculus) (Q8CIG8 whole entry): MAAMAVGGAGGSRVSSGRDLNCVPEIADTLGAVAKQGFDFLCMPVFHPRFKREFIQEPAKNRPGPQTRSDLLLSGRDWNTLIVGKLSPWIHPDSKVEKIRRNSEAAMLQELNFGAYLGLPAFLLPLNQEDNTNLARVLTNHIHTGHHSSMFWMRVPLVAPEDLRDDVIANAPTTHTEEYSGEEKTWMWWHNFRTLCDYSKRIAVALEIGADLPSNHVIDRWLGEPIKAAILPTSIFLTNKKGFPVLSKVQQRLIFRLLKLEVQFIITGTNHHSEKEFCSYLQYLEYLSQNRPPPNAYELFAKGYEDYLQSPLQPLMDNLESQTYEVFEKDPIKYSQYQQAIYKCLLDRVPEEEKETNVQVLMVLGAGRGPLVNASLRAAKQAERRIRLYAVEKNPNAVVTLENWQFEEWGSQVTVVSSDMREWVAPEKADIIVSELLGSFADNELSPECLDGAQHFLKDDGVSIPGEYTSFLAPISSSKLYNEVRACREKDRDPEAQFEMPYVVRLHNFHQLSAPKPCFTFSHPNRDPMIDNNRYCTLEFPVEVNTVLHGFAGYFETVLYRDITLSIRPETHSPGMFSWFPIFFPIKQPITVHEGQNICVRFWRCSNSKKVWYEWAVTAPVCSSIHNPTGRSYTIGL

On to `CC(/C=C/C(=O)NO)=C\[C@@H](C)C(=O)c1ccc(N(C)C)cc1`, for which, in [1], the inhibition result is “Active”.

Consider `O=C(NC[C@H](O)CN1CCc2ccccc2C1)c1ccnc(NC2CCC2)c1`, for which the inhibition entry in [2], in [3], in data set [4], in [7], in [8] and in data set [9] was “Active” each time. Besides, in data set [14], the inhibition entry was “Active”. Moreover, the Activity entry in data set [5] is listed as “Non-Toxic”; in data set [6], “Toxic”. The inhibition result in data set [10], in data set [11], in [12], in data set [13], in data set [15] and in data set [16] was “inactive” throughout.
